# Source: the array DNA melting data of Ke et al. (doi:10.1101/2024.01.08.574731)
# Tests used:
# [1] = melting temperature; fluorescence melt of hairpins on a sequencing array, two-state fit, raised by 9.35 °C to match UV melts; conditions: sodium 0.088 M
# Summary of the method: (§1)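 Folding enthalpy and melting temperature were estimated with bootstrapped two-state fits and combined across four replicates by inverse-variance weighting, with fitted temperatures raised by 9.35 °C to match UV melts. The data were Cy3 fluorescence of library hairpins, with annealed Cy3 and quencher oligos, on a sequenced MiSeq flow cell in 50 mM Na-HEPES pH 8.0, 25 mM NaCl, imaged in 2.5 °C steps up to 60 °C and normalised to pre-quench Cy3 and control constructs.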
# [2] = folding enthalpy; higher = less favourable; fluorescence melt of hairpins on a sequencing array, two-state fit; conditions: sodium 0.088 M
# Summary of the method: as §1
Sequence,Tm [1] [°C],folding enthalpy [2] [kcal/mol]
GAAACCCGAAAGGGTTC (((.(((....)))))),51.5,-10.2
GAAACCGAAAGGTCTTTC ((((((....)))..))),32.3,-14
GAAACCGAAAGGTGATTC ((((((....)))..))),41.6,-22.4
GAAACCGAAAGGTTGTTC ((((((....)))..))),36.8,-13.7
GAAACCGAAAGGTTTC ((((((....)))))),67.1,-29.4
GAAACCGGAAACGGCTTC (((.(((....))).))),42,-23.6
GAAACGAAAGTTTC (((((....))))),53.4,-29.1
GAAACTGGAAACAGTCTC ((.((((....)))).)),28,-15.5
GAAAGAGAAATCTTTC ((((((....)))))),36.8,-18.2
GAAAGAGGAAACTCTTTC (((((((....))))))),51.2,-37.8
GAAAGCCGAAAGGCGTTC (((.(((....))).))),52.3,-12.3
GAAAGCGAAAGCTCCTTC ((((((....)))..))),31.4,-10.2
GAAAGCGAAAGCTCGTTC ((((((....)))..))),25.9,-9.57
GAAAGCGAAAGCTCTTC ((((((....))).))),44.3,-17.9
GAAAGCGAAAGCTGGTTC ((((((....)))..))),29.3,-9.59
GAAAGCGGAAACGCTTCC (.(((((....))))).),41.4,-12.3
GAAAGCGGAAACGCTTTC (((((((....))))))),65.5,-41
GAAAGGACGAAAGTCTTC (((..(((....)))))),24.9,-11.8
GAAAGGCGAAAGCCTTC (((.(((....)))))),49.6,-10.4
GAAATCGGAAACGATTTC (((((((....))))))),59.5,-42.9
GAAATGGGAAACCATTCC (.(((((....))))).),31,-14.8
GAAATTGGAAACGATTTC (((((.(....).))))),37.6,-30.1
GAACAAGGAAACTTGCTC ((.((((....)))).)),29.4,-19.4

Sequence,Tm [1] [°C],folding enthalpy [2] [kcal/mol]
GAACACCCGAAAGGGTTC (((..(((....)))))),30.7,-8.81
GAACACCGAAAGGTATTC (((.(((....))).))),37.8,-25
GAACACGAAAGTGAATTC ((((((....)))..))),25.1,-13.3
GAACACGAAAGTGGCTTC ((((((....)))..))),45.4,-23
GAACACGGAAACGCGTTC ((((.((....)).)))),48.1,-35.8
GAACACGGAAACGTATTC (((.(((....))).))),33,-22.6
GAACACGGAAACGTGTTC (((((((....))))))),67.5,-38.1
GAACAGGGAAACCCGTTC ((((.((....)).)))),41.8,-24.4
GAACAGGGAAACCTGCTC ((.((((....)))).)),37.1,-18.8
GAACAGGGAAACCTGTTC (((((((....))))))),59.4,-37.8
GAACATGAAAATGTTC ((((((....)))))),52,-28.9
GAACCACCGAAAGGTTTC (((..(((....)))))),22.3,-9.16
GAACCAGGAAACTGGCTC ((.((((....)))).)),39.6,-21.8
GAACCCCGAAAGGGATTC (((.(((....))).))),46,-28.5
GAACCCCGAAAGGGCTTC (((.(((....))).))),34.3,-15.3
GAACCCGAAAGGGTTTC ((((((....))).))),56.9,-12.1
GAACCCGAAAGGGTTTTC ((((((....)))..))),55.9,-13.4
GAACCCGGAAACGAGTTC ((((.((....)).)))),40.8,-27.2
GAACCCGGAAACGGATTC (((.(((....))).))),41.5,-21
GAACCGCGAAAGCGCTTC (((.(((....))).))),35.1,-10.6
GAACCGGAAACGGTTC ((((((....)))))),67.4,-33
GAACCGGGAAACTGGTTC (((((.(....).))))),51.4,-41.7
GAACCTGGAAACAGGCTC ((.((((....)))).)),40,-18.9
